Experimental data published in ChEMBL document CHEMBL3352791, “Thioaryl naphthylmethanone oxime ether analogs as novel anticancer agents” (J Med Chem, 2014).
Activity calls are given as the source filed them. No cut-off for these calls is given here.

Key:
[1] = biological target: Induced myeloid leukemia cell differentiation protein Mcl-1 (Homo sapiens) (UniProt Q07820); assay: Inhibition of EGF-induced phosphorylated Mcl1 in human MDA-MB-231 cells at 1 uM by ELISA; assay type: cell-based
[2] = biological target: RAF proto-oncogene serine/threonine-protein kinase (Homo sapiens) (UniProt P04049); assay: Inhibition of c-RAF (unknown origin) at 10 uM
Chain of RAF proto-oncogene serine/threonine-protein kinase (Homo sapiens) (P04049 whole entry): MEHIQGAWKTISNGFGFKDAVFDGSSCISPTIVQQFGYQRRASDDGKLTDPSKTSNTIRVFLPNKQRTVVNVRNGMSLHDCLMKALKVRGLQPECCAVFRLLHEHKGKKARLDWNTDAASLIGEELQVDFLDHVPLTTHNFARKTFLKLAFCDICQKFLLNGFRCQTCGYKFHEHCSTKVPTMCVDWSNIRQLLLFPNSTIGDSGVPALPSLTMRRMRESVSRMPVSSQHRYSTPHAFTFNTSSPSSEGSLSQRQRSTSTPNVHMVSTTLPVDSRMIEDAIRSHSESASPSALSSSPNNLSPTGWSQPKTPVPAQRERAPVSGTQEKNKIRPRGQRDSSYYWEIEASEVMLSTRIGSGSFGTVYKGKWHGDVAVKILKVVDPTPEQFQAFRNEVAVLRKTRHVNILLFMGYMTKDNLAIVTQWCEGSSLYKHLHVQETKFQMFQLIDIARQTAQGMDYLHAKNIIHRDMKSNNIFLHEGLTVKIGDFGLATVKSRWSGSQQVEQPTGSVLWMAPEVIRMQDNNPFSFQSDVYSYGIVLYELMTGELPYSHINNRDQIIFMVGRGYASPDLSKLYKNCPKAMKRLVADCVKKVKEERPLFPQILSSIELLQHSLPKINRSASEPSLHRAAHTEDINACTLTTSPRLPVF
Method in brief: (§1)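 Cell-free kinase profiling was run as a standard 33P-ATP-based in vitro kinase assay.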

MDA-MB-231 [3] = assay: Induction of apoptosis in human […] cells assessed as caspase 8 activation at 2.5 to 7.5 uM by Caspase-Glo assay; assay type: functional, cell-based
Method in brief: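 Caspase-8, -9 and -3 activities measured with Caspase-Glo 8, 9 and 3 kits; mean ± SEM from three independent experiments.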

[4] = biological target: Transforming growth factor beta-1 proprotein (Homo sapiens) (UniProt P01137); assay: Inhibition of TGFbeta1 (unknown origin) at 10 uM
Chain of Transforming growth factor beta-1 proprotein (Homo sapiens) (P01137 279-390 limits assumed): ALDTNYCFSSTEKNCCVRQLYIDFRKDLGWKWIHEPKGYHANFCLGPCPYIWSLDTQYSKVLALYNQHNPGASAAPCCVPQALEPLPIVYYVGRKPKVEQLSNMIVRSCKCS

MDA-MB-231 [5] = assay: Induction of PTEN expression in human MDA-MB-231 cells at 1 uM after 24 hrs by qPCR analysis; assay type: functional, cell-based
Method in brief: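 qPCR on MDA-MB-231 cells treated with 1µM compound; GAPDH as internal control.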

[6] = biological target: Phosphodiesterase 3 (Homo sapiens) (UniProt Q14432+Q13370); assay: Inhibition of PDE3 CAT (unknown origin) activity at 1 to 10 uM; assay type: protein assay
Method in brief: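 Recombinant PDE isoform activity was read by fluorescence polarization. A binding reagent complexes with the nucleotide monophosphate that the phosphodiesterase generates from cAMP/cGMP, and this raises the polarization of the labelled substrate. Reference standards were PDE1A3 10µM IBMX, PDE2A3 1nM BAY 60-7550, PDE3CAT 1µM cilostazol, PDE4CAT rolipram, PDE5CAT 0.1µM sildenafil, PDE7A […], PDE8A1 10µM BRL-50481, PDE9A1 1µM SB 36216 and PDE11A1 dipyridamole.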

[7] = biological target: Mitogen-activated protein kinase; ERK1/ERK2 (Homo sapiens) (UniProt P27361+P28482); assay: Inhibition of basal level ERK1/2 phosphorylation in human MCF7 cells at 1 uM by ELISA; assay type: cell-based
Chain of Mitogen-activated protein kinase; ERK1/ERK2 (Homo sapiens) (P27361 whole entry, looked up): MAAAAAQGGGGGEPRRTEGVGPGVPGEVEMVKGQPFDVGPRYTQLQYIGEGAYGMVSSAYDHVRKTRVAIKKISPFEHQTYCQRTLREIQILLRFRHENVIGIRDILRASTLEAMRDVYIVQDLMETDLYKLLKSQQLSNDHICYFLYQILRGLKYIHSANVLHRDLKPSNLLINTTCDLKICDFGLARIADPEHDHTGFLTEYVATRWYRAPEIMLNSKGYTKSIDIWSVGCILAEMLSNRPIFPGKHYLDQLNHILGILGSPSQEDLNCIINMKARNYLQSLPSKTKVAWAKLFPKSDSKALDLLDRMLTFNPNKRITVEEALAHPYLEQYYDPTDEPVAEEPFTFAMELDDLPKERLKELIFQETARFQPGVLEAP
Chain of Mitogen-activated protein kinase; ERK1/ERK2 (Homo sapiens) (P28482 whole entry, looked up): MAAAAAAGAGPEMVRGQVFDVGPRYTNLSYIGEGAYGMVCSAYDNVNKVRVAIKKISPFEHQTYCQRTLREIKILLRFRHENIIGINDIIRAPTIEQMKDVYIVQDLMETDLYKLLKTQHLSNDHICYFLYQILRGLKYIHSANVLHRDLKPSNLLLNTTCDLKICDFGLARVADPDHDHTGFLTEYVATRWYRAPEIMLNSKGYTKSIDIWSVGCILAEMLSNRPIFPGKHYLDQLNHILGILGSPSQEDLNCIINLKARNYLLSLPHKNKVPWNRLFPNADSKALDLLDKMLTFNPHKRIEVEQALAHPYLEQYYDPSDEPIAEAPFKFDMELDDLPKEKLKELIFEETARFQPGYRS

MDA-MB-231 [8] = assay: Inhibition of mammosphere formation in human MDA-MB-231 cells at 5 to 20 uM after 8 days; assay type: functional, cell-based
Method in brief: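 Single cells were plated in ultralow-attachment plates at 100,000 viable cells/ml for primary culture and 5,000 cells/ml for passages. Spheres formed over 7–10 days in serum-free MEBM containing compound, with salinomycin as comparator. Primary spheres were trypsin-dissociated for serial passage. Sphere number was counted manually and verified by two independent observers blinded to treatment.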

[9] = system: Mast/stem cell growth factor receptor Kit (Homo sapiens), P10721 [D816V]; assay: Inhibition of cKit D816V mutant (unknown origin) at 10 uM; method in brief: as §1
Chain of Mast/stem cell growth factor receptor Kit (Homo sapiens), P10721 [D816V] (P10721 whole entry D816V): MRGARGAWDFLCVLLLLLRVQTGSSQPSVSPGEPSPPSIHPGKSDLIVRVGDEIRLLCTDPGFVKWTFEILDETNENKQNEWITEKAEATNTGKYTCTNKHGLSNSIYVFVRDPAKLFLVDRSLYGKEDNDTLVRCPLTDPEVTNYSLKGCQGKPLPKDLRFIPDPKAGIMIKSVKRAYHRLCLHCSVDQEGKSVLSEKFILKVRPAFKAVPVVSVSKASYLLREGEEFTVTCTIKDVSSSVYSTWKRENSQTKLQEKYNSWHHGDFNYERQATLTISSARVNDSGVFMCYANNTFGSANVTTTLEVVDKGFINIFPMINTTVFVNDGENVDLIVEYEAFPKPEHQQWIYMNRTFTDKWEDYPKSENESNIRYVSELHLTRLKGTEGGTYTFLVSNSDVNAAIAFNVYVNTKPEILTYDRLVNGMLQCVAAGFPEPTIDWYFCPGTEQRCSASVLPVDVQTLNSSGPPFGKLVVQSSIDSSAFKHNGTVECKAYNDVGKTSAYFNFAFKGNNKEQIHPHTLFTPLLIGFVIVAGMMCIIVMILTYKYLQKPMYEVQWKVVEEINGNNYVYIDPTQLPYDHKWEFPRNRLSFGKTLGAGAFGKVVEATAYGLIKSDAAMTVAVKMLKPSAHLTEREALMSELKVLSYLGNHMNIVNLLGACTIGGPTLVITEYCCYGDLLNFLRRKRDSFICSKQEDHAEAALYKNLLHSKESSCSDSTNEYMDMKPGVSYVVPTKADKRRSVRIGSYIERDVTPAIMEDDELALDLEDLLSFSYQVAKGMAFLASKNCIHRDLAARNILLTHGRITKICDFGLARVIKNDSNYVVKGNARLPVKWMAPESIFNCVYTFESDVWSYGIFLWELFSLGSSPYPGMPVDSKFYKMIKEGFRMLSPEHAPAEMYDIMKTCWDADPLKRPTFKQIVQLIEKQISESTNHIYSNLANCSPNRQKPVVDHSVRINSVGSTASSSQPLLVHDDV

MDA-MB-231 [10] = assay: Antiinvasion activity in human MDA-MB-231 cells assessed as inhibition of EGF-induced cell invaded to matrigel coated invasion chamber at 1 uM after 24 hrs by Transwell invasion assay; assay type: functional, cell-based
Method in brief: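 Transwell matrigel invasion (8 µm pore): cells at 1x10^5 cells/mL in 2% FBS medium in upper chamber; lower chamber medium with 1µM compound and EGF 100ng/ml; 24 h. Invaded cells on filter underside fixed, crystal-violet stained, counted in six random fields at 20×, dye dissolved in 0.1% SDS read at 540nm; triplicate chambers.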

MCF7 [11] = assay: Induction of apoptosis in human MCF7 cells xenografted in NIH-3 mouse assessed as decrease in cyclin D1 in tumor at 16 mg/kg, po for 25 days by qPCR; assay type: functional, organism-based; parameters: dose 16 mg/kg
[12] = system: Mast/stem cell growth factor receptor Kit (Homo sapiens), P10721 [D816H]; assay: Inhibition of cKit D816H mutant (unknown origin) at 10 uM; method in brief: as §1
Chain of Mast/stem cell growth factor receptor Kit (Homo sapiens), P10721 [D816H] (P10721 whole entry D816H): as the sequence (P10721 whole entry D816V) above, with V816H counted along it

MDA-MB-231 [13] = assay: Antiinvasion activity in human MDA-MB-231 cells assessed as inhibition of FBS-induced cell invaded to matrigel coated invasion chamber at 1 uM after 24 hrs by Transwell invasion assay; assay type: functional, cell-based
[14] = biological target: Plasminogen activator inhibitor 1 (Homo sapiens) (UniProt P05121); assay: Inhibition of basal level PAI-1 phosphorylation in human MDA-MB-231 cells at 1 uM by ELISA; assay type: cell-based
Chain of Plasminogen activator inhibitor 1 (Homo sapiens) (P05121 whole entry): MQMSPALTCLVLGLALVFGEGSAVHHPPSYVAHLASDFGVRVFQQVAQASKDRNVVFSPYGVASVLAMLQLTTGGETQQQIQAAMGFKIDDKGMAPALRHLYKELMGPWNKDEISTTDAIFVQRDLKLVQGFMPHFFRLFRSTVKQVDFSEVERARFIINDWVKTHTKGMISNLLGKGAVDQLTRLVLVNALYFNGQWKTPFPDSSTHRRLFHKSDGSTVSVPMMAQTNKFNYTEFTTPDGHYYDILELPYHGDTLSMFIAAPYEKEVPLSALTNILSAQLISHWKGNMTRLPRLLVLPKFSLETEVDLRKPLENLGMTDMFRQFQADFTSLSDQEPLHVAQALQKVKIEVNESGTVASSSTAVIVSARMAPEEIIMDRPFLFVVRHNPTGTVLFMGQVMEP

[15] = biological target: Angiopoietin-1 receptor (Homo sapiens) (UniProt Q02763); assay: Inhibition of Tie2 (unknown origin) at 10 uM; method in brief: as §1
Chain of Angiopoietin-1 receptor (Homo sapiens) (Q02763 whole entry): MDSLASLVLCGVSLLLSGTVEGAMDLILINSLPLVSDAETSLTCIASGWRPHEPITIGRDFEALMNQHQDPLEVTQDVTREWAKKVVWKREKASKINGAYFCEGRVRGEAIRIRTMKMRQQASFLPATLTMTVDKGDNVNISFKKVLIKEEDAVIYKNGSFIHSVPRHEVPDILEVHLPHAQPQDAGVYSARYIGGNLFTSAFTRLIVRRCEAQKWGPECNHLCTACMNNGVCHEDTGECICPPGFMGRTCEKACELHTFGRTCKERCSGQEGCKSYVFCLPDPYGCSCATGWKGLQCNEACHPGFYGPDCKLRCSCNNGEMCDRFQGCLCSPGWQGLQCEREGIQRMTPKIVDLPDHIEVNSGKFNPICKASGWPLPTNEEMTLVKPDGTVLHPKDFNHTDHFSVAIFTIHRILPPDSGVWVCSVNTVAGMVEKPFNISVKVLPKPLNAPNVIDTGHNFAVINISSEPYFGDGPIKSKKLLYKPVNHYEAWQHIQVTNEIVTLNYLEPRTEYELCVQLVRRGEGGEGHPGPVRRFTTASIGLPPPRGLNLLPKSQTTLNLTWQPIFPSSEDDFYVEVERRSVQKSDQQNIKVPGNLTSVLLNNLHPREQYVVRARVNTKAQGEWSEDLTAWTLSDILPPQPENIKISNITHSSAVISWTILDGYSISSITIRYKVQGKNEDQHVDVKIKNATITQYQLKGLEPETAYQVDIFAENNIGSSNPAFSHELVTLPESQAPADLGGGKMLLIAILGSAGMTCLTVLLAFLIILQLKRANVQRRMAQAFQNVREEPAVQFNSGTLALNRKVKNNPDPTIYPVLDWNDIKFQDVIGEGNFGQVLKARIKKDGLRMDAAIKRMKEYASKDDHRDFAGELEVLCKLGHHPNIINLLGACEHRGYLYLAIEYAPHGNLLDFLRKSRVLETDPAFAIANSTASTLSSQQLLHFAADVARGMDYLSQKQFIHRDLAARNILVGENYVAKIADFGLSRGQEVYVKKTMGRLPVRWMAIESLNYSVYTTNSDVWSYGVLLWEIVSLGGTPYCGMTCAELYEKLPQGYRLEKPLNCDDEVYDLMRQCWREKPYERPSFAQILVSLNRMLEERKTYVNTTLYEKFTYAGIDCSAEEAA

[16] = biological target: Focal adhesion kinase 1 (Homo sapiens) (UniProt Q05397); assay: Inhibition of basal level FAK phosphorylation at Tyr397 in human MDA-MB-231 cells at 1 uM by ELISA; assay type: cell-based
MDA-MB-231 [17] = assay: Cell cycle arrest in human […] cells assessed as accumulation at S phase at 2.5 uM by propidium iodide staining by FACS analysis (reference value: 13.72%); assay type: functional
MCF7 [18] = assay: Cell cycle arrest in human […] cells assessed as accumulation at G2 phase at 2.5 uM by propidium iodide staining by FACS analysis (reference value: 10.96%); assay type: functional
in vitro = conditions: human, MCF10A cells versus
MCF7 [19] = assay: Antiproliferative activity against human […] cells assessed as growth recovery treated up to 5 uM for 24 hrs followed by maintained in drug free medium for 72 hrs by MTT assay; assay type: functional
MDA-MB-231 [20] = assay: Cell cycle arrest in human […] cells assessed as accumulation at subG1 phase at 7.5 uM by propidium iodide staining by FACS analysis (reference value: 0.3%); assay type: functional
MCF7 [21] = assay: Antiproliferative activity against human ER-negative MCF7 cells after 72 hrs by MTT assay; assay type: functional, cell-based; conditions: MCF7, 72 h
[22] = Safety index, ratio of IC50 for human MCF10A cells to EC50 for human DLD1 cells; assay type: toxicity, cell-based, MCF-10A; conditions: MCF10A cells versus DLD1 cells, read-out: Ratio IC50/EC50
Method in brief: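 Safety index is the IC50 in the normal cells divided by the EC50 in the cancer cells. Both values come from MTT assays: cells in DMEM with 10% FBS, serum-starved 4 h, then exposed to compound across a 100nM-50µM dose range with 0.1% DMSO as vehicle control.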

MCF7 [23] = assay: Cell cycle arrest in human […] cells assessed as accumulation at G1 phase at 5 uM by propidium iodide staining by FACS analysis (reference value: 62.88%); assay type: functional
Vero = assay: Antiproliferative activity against african green monkey Vero cells after 24 hrs by MTT assay; assay type: functional, cell-based; conditions: Chlorocebus sabaeus
Method in brief: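 MTT viability: cells seeded at 1×10^4 per well in DMEM with 10% FBS, left to adhere overnight, then serum-starved 4 h. Compounds were given at a range of doses, with 0.1% DMSO vehicle as control. EC50 was taken from dose-response curves spanning 100nM-50µM. Data are mean ± SEM from at least three independent experiments.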

MCF7 [24] = assay: Cell cycle arrest in human […] cells assessed as accumulation at G2 phase at 5 uM by propidium iodide staining by FACS analysis (reference value: 10.96%); assay type: functional

Chain of Induced myeloid leukemia cell differentiation protein Mcl-1 (Homo sapiens) (Q07820 whole entry): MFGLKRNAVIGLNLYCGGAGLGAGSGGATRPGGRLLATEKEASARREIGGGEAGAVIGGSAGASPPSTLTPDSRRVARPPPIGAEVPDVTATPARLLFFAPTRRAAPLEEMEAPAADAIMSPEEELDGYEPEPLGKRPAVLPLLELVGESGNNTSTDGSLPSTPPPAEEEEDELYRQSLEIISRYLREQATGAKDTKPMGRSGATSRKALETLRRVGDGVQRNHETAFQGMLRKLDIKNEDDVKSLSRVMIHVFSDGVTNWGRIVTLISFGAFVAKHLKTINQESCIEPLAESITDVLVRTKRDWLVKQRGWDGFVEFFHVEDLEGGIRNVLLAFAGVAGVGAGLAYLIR

SMILES: CCN(CC)CCO/N=C(\c1ccc(SC)cc1)c1cccc2ccccc12
- inhibition [1]: Active
- inhibition [2]: inactive
- Activity (MDA-MB-231 [3]): Active
- inhibition [4]: inactive
- Activity (MDA-MB-231 [5]): Active
- inhibition [6]: inactive
- inhibition [7]: Active
- inhibition (MDA-MB-231 [8]): Active
- inhibition [9]: inactive
- inhibition (MDA-MB-231 [10]): Active
- Activity (MCF7 [11]): Active
- inhibition [12]: inactive
- Activity (MDA-MB-231 [13]): Active
- inhibition [14]: Active
- inhibition [15]: inactive
- inhibition [16]: Active

SMILES: CCN(CC)CCO/N=C(\c1ccc(SC)cc1)c1cccc2ccccc12.O=C(O)C(=O)O
- Activity (MDA-MB-231 [17]): 13.65%
- Activity (MCF7 [18]): 12.46%
- selectivity ratio (in vitro): 16.6
- Activity (MCF7 [19]): 50%
- Activity (MDA-MB-231 [20]): 0.8%
- EC50 (MCF7 [21]): 3 µM
- selectivity ratio [22]: 1.2
- Activity (MCF7 [23]): 74.66%
- IC50 (Vero): > 25 µM
- Activity (MCF7 [24]): 11.48%
